Results reported in ChEMBL document CHEMBL1149333, “Privileged scaffolds for blocking protein-protein interactions: 1,4-disubstituted naphthalene antagonists of transcription factor complex HOX-PBX/DNA” (Bioorg Med Chem Lett, 2004).

Assays:
[1] = Antagonistic activity against HOXA1-PBX1/DNA complex formation by electrophoretic mobility shift assay; type: functional
Method in brief: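 Recombinant mouse HOXA1 192–288 and mouse/human PBX1 233–319 (2.5 ng each) preincubated 15 min at 4 °C in HEPES pH 7.9 binding buffer with 135 mM NaCl, poly dIdC and inhibitor in DMSO, then 30 min at ~22 °C with 32P-labeled Klenow-extended annealed oligonucleotide probe. Run on 4% polyacrylamide gel in TBE, autoradiographed; IC50 from averaged densitometry of multiple gels; screened initially at 300 μM.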

[2] = target: POU domain, class 3, transcription factor 2 (Mus musculus) (UniProt P31360); test: Antagonistic activity against BRN2/DNA interaction by electrophoretic mobility shift assay
[3] = target: POU domain, class 3, transcription factor 3 (Mus musculus) (UniProt P31361); test: Antagonistic activity against BRN1/DNA interaction by electrophoretic mobility shift assay
Chain of POU domain, class 3, transcription factor 3 (Mus musculus) (P31361 whole entry, looked up, the tested form may be a part): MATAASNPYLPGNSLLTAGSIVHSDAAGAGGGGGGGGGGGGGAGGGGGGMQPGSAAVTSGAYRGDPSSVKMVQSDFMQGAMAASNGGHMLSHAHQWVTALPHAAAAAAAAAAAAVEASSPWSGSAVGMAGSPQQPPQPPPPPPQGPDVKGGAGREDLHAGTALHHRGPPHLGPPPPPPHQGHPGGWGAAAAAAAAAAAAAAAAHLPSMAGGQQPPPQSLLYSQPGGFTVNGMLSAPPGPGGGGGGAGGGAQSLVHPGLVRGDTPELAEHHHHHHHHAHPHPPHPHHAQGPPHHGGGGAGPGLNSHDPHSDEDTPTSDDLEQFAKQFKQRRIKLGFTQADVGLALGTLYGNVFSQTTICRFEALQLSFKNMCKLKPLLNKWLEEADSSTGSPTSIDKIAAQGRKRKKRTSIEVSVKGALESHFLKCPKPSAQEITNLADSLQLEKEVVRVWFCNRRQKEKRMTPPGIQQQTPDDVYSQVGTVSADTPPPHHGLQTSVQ

Chain of POU domain, class 3, transcription factor 2 (Mus musculus) (P31360 whole entry, looked up, the tested form may be a part): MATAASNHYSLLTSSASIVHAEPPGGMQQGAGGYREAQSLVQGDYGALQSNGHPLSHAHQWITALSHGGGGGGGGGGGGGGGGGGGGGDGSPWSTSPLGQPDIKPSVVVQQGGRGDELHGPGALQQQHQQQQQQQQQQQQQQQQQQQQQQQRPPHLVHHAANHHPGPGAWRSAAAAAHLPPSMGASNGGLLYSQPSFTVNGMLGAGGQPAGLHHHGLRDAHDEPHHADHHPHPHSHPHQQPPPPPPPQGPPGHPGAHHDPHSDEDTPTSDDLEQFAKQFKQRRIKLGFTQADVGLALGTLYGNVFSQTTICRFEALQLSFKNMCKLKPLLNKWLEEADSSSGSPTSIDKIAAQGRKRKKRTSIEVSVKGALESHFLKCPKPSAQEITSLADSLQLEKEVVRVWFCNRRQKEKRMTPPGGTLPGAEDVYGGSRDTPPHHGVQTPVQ

IC50 [1] [µM]	IC50 [2] [µM]	IC50 [3] [µM]	Compound
> 300	–	–	O=C(COc1ccc(C(=O)Nc2cccc(F)c2)c2ccccc12)NCCOCc1ccccc1
298	–	–	CC(C)CNC(=O)COc1ccc(C(=O)Nc2cccc(F)c2)c2ccccc12
> 300	–	–	Cc1ccc(NC(=O)COc2ccc(C(=O)Nc3cccc(F)c3)c3ccccc23)c(C)c1
> 300	–	–	CNC(=O)COc1ccc(C(=O)Nc2cccc(F)c2)c2ccccc12
> 300	–	–	NNC(=O)COc1ccc(C(=O)Nc2cccc(F)c2)c2ccccc12
580	–	–	COc1cccc(NC(=O)COc2ccc(C(=O)Nc3cccc(F)c3)c3ccccc23)c1
> 300	–	–	CCOC(=O)CNC(=O)COc1ccc(C(=O)Nc2cccc(F)c2)c2ccccc12
161	–	–	COc1ccc(NC(=O)COc2ccc(C(=O)Nc3cccc(F)c3)c3ccccc23)cc1
278	–	–	CCCNC(=O)COc1ccc(C(=O)Nc2cccc(F)c2)c2ccccc12
65	138	124	O=C(COc1ccc(C(=O)Nc2cccc(F)c2)c2ccccc12)Nc1ccc(O)cc1
> 300	–	–	O=C(Nc1cccc(F)c1)c1ccc(OCC(=O)N2CCOCC2)c2ccccc12
433	–	–	O=C(COc1ccc(C(=O)Nc2cccc(F)c2)c2ccccc12)Nc1ccccc1F
> 300	–	–	O=C(O)CNC(=O)COc1ccc(C(=O)Nc2cccc(F)c2)c2ccccc12
272	–	–	NC(=O)COc1ccc(C(=O)Nc2cccc(F)c2)c2ccccc12
> 300	–	–	O=C(COc1ccc(C(=O)Nc2cccc(F)c2)c2ccccc12)NCCO
> 300	–	–	COc1cc(NC(=O)COc2ccc(C(=O)Nc3cccc(F)c3)c3ccccc23)cc(OC)c1

IC50 [1] [µM]	IC50 [2] [µM]	IC50 [3] [µM]	Compound
> 300	–	–	CN(C)C(=O)COc1ccc(C(=O)Nc2cccc(F)c2)c2ccccc12
> 300	–	–	CC(C)(C)NC(=O)COc1ccc(C(=O)Nc2cccc(F)c2)c2ccccc12
> 300	–	–	CN(C)CCNC(=O)COc1ccc(C(=O)Nc2cccc(F)c2)c2ccccc12
> 300	–	–	O=C(COc1ccc(C(=O)Nc2cccc(F)c2)c2ccccc12)Nc1cccc(F)c1
111	204	162	O=C(COc1ccc(C(=O)Nc2cccc(F)c2)c2ccccc12)NCC(F)(F)F
86	148	142	O=C(COc1ccc(C(=O)Nc2cccc(F)c2)c2ccccc12)Nc1cccc(O)c1
200	–	–	CCNC(=O)COc1ccc(C(=O)Nc2cccc(F)c2)c2ccccc12
464	–	–	COc1ccc(NC(=O)COc2ccc(C(=O)Nc3cccc(F)c3)c3ccccc23)cc1OC
272	–	–	CC(C)NC(=O)COc1ccc(C(=O)Nc2cccc(F)c2)c2ccccc12
> 300	–	–	COc1ccc(OC)c(NC(=O)COc2ccc(C(=O)Nc3cccc(F)c3)c3ccccc23)c1
718	–	–	COc1ccccc1NC(=O)COc1ccc(C(=O)Nc2cccc(F)c2)c2ccccc12
331	–	–	C#CCNC(=O)COc1ccc(C(=O)Nc2cccc(F)c2)c2ccccc12
293	–	–	O=C(COc1ccc(C(=O)Nc2cccc(F)c2)c2ccccc12)Nc1ccc(F)cc1
> 300	–	–	COc1cc(CNC(=O)COc2ccc(C(=O)Nc3cccc(F)c3)c3ccccc23)cc(OC)c1
173	> 10000	810	O=C(COc1ccc(C(=O)Nc2cccc(F)c2)c2ccccc12)NC1CC1
254	–	–	O=C(COc1ccc(C(=O)Nc2cccc(F)c2)c2ccccc12)Nc1ccccc1
